{"data": "Published values of several laboratories", "target": "Ephrin type-B receptor 2 (EPHB2, Homo sapiens, UniProt P29323)", "Sequence (P29323 19-1055, as in one of the studies)": "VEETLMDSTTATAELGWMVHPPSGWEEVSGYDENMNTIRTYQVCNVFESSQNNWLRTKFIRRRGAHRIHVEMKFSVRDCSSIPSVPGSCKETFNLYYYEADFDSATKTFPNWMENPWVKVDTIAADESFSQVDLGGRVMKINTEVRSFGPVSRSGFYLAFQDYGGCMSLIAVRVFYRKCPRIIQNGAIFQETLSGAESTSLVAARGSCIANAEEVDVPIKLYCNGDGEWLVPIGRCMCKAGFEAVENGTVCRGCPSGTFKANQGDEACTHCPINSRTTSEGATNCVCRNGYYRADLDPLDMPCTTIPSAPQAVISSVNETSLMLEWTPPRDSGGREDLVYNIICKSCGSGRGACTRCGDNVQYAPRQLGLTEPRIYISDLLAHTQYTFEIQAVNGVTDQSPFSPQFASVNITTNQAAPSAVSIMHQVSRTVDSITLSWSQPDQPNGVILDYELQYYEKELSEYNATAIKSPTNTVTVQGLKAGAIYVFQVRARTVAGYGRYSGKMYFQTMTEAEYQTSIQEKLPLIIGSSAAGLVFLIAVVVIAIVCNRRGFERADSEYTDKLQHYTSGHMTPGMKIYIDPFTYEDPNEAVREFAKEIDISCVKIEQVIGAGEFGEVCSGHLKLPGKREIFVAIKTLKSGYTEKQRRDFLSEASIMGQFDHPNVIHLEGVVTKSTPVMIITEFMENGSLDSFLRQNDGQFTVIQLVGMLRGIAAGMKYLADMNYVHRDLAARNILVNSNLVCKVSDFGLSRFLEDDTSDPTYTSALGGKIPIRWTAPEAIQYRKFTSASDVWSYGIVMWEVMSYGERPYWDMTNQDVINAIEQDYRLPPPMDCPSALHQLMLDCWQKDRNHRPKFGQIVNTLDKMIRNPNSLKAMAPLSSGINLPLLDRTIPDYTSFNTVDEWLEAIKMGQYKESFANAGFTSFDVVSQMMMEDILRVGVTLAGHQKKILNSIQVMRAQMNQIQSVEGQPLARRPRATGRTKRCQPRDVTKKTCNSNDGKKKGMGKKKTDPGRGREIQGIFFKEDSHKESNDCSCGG", "note": "Each line is one published result; the experiments were not run side by side."}
{"Structure (SMILES)": "COc1cc(Nc2cnc(C#N)c(O[C@H](C)CN(C)C)n2)ncc1-c1cnn(C)c1", "assay": "enzyme activity, inhibitor, radiometric", "conditions": "10 µM", "quantity": "remaining activity", "result": "63%"}
{"Structure (SMILES)": "CN(C)c1ccc(C=C2C(=O)Nc3ccccc32)cc1", "assay": "cell-free assay", "conditions": "0.5 µM", "quantity": "remaining signal", "result": "86.5%"}
{"Structure (SMILES)": "CNC(=O)Nc1ccc2c(c1)CC[C@@]21OC(=O)N(CC(=O)N(Cc2ccc(F)cc2)[C@@H](C)C(F)(F)F)C1=O", "assay": "cell-free assay, competition with immobilised ligand", "conditions": "1 µM", "quantity": "remaining binding", "result": "72%"}
{"Structure (SMILES)": "COc1cc2ncnc(Nc3ccc(Oc4ccccc4)c(C)c3C)c2cc1OC", "assay": "enzyme activity, inhibitor", "conditions": "1 µM", "quantity": "inhibition", "result": "6%"}
{"Structure (SMILES)": "Cc1nc(C2CCN(C(=O)c3ccc(OC(F)(F)F)cc3N)CC2)c2ncc(N3CCN(C)CC3)cc2n1", "assay": "cell-free assay, competition with immobilised ligand", "conditions": "1 µM", "quantity": "remaining binding", "result": "100%"}
{"Structure (SMILES)": "Cc1ccc(C(=O)Nc2ccc(CN3CCN(C)CC3)c(C(F)(F)F)c2)cc1C#Cc1cnc2cccnn12", "assay": "cell-free assay", "conditions": "23.5 nM", "quantity": "remaining signal", "result": "49%"}
{"Structure (SMILES)": "Cc1ccc(NC(=O)c2ccc(C)c(C(F)(F)F)c2)cc1C#Cc1nn(C2CCC(O)CC2)c2ncnc(N)c12 (centres unmarked)", "assay": "cell-free assay", "conditions": "10 µM", "quantity": "remaining signal", "result": "-1%"}
{"Structure (SMILES)": "O=C1NC(=O)c2cc(Nc3ccc(F)cc3)c(Nc3ccc(F)cc3)cc21", "assay": "cell-free assay", "conditions": "0.5 µM", "quantity": "remaining signal", "result": "89.3%"}
{"Structure (SMILES)": "CC/C(=N\\NC(=O)NCc1cccc(O)c1)c1ccc(O)c(C)c1O", "assay": "enzyme activity, inhibitor", "conditions": "0.1 µM", "quantity": "inhibition", "result": "1.5%"}
{"Structure (SMILES)": "Cc1cc(NC(=O)c2cccc3cc(-c4cccc5[nH]nc(N)c45)ccc23)ccc1F", "assay": "enzyme activity, inhibitor", "conditions": "0.1 µM", "quantity": "activity vs control", "result": "102%"}
{"Structure (SMILES)": "O=C1Nc2ccc(Cl)cc2C1=Cc1cc(Cl)c(O)c(Cl)c1", "assay": "cell-free assay", "conditions": "0.5 µM", "quantity": "remaining signal", "result": "90.9%"}
{"Structure (SMILES)": "CN(C)c1ncnc(-c2ccc3nc(Nc4cc(CN5CCN(C(=O)CC(F)(F)F)CC5)ccn4)[nH]c3c2)c1Cl", "assay": "cell-free assay, competition with immobilised ligand", "conditions": "1 µM", "quantity": "remaining binding", "result": "100%"}
{"Structure (SMILES)": "COc1cccc2c(NCc3ccccc3)nc(-n3c(N)nc4ccccc43)nc12", "assay": "target engagement in cells, inhibitor, chemoproteomics", "conditions": "20 mM", "quantity": "inhibition", "result": "8.3%"}
{"Structure (SMILES)": "CC(C)(O)c1cncc(-c2nc3ccc(F)cc3n2C2CC2)c1", "assay": "cell-free assay, competition with immobilised ligand", "conditions": "1 µM", "quantity": "remaining binding", "result": "99%"}
{"Structure (SMILES)": "Cc1ccc(Nc2nccc(N(C)c3ccc4c(C)n(C)nc4c3)n2)cc1S(N)(=O)=O", "assay": "enzyme activity, inhibitor", "conditions": "0.3 µM", "quantity": "inhibition", "result": "7%"}
{"Structure (SMILES)": "COc1cc2ncnc(Nc3ccc(F)c(Cl)c3)c2cc1OCCCN1CCOCC1", "assay": "cell-free assay", "conditions": "0.5 µM", "quantity": "remaining signal", "result": "87.7%"}
{"Structure (SMILES)": "CC(C)(C)c1nc2c(s1)c1nc(N)ncc1c1ccc(NS(=O)(=O)c3c(F)cccc3F)c(F)c12", "assay": "enzyme activity, inhibitor, radiometric", "conditions": "1 µM", "quantity": "remaining activity", "result": "91%"}
{"Structure (SMILES)": "CCC(=O)N[C@@H]1CC[C@H](C(=O)N(C)c2ccc(-c3nc4ccccc4o3)cc2)C1", "assay": "cell-free assay, competition with immobilised ligand", "conditions": "1 µM", "quantity": "remaining binding", "result": "82%"}
{"Structure (SMILES)": "Cc1ccc(C(=O)NCc2ccsc2)cc1C#Cc1cn(C(C)C)c2ncnc(N)c12", "assay": "enzyme activity, inhibitor", "conditions": "1 µM", "quantity": "activity vs control", "result": "2%"}
{"Structure (SMILES)": "Cn1c(=O)n(-c2ccc(C(C)(C)C#N)cc2)c2c3cc(-c4cnc5ccccc5c4)ccc3ncc21", "assay": "enzyme activity, inhibitor", "conditions": "10 µM", "quantity": "remaining activity", "result": "77%"}
{"Structure (SMILES)": "CC(=O)c1c(NS(C)(=O)=O)c2cc(-c3ccc(Cl)cc3)c(-c3ccc(Cl)cc3Cl)nc2n(C)c1=O", "assay": "cell-free assay, competition with immobilised ligand", "conditions": "1 µM", "quantity": "remaining binding", "result": "100%"}
{"Structure (SMILES)": "CCN(CC)CCNC(=O)c1c(C)[nH]c(/C=C2\\C(=O)Nc3ccc(F)cc32)c1C", "assay": "enzyme activity, inhibitor", "conditions": "10 µM", "quantity": "inhibition", "result": "90%"}
{"Structure (SMILES)": "O=C(Nc1cnn(-c2csc(C(=O)NC3COC3)c2)c1)Nc1ccccc1Cl", "assay": "enzyme activity, inhibitor", "conditions": "5 µM", "quantity": "remaining activity", "result": "101%"}
{"Structure (SMILES)": "O=C(NCc1ncc(C(F)(F)F)cc1Cl)c1ccc2c(c1)C1(CCS(=O)(=O)CC1)[C@H](C1CC1)N2S(=O)(=O)c1ccc(F)cc1", "assay": "cell-free assay, competition with immobilised ligand", "conditions": "1 µM", "quantity": "remaining binding", "result": "100%"}
{"Structure (SMILES)": "CN(C)C1CCN(CC#Cc2nn(C3CCCC3)c3nc(NCc4ccccc4)ncc23)C1 (centres unmarked)", "assay": "enzyme activity, inhibitor, FRET", "conditions": "0.1 µM", "quantity": "inhibition", "result": "3%"}
{"Structure (SMILES)": "CCOc1cc(-c2nncn2C)ccc1Nc1ncc2cc(C)nc(NCC(C)(C)C)c2n1", "assay": "enzyme activity, inhibitor, FRET", "conditions": "1 µM", "quantity": "inhibition", "result": "< 15%"}
{"Structure (SMILES)": "Cc1cnc(NC2CCOCC2)nc1-n1cnc(C(=O)NC(CN)c2cc(F)cc(Cl)c2)c1 (centres unmarked)", "assay": "enzyme activity, inhibitor, radiometric", "conditions": "1 µM", "quantity": "remaining activity", "result": "96%"}
{"Structure (SMILES)": "CSc1cccnc1N1CCN(Cc2nc3ccccc3[nH]2)CC1", "assay": "cell-free assay, competition with immobilised ligand", "conditions": "1 µM", "quantity": "remaining binding", "result": "99%"}
{"Structure (SMILES)": "CNC(=O)c1cc2c(Oc3ccc(NC(=O)C4(C(=O)Nc5ccc(F)cc5)CC4)cc3)ccnc2cc1OC", "assay": "enzyme activity, inhibitor, radiometric", "conditions": "1 µM", "quantity": "inhibition", "result": "95%"}
